This is a sample that favours compounds with a hit; in the whole collection about 2.5% have one here.
Diaphorase inh = diaphorase inhibitors and chemical oxidizers, primary screen, counter-screen for diaphorase-coupled primary assays, biochemical, uHTS, resorufin fluorescence | diaphorase resazurin-to-resorufin fluorescence, NADH, 16 min; bacterial (C. kluyveri) enzyme, not human | 190,000 compounds, 0.69% hits | inhibition, % at 20 µM;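 active means primary screen inhibition at 20 µM above a set limit, cut at about 50% in these data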
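System: Diaphorase enzyme from Clostridium kluyveri | Amount: Enzyme working solution with 0.14 U/mL diaphorase | Benchmarks: No-NADH positive control and DMSO neutral control | Signal: Fluorescence of resorufin formed from resazurin, Ex 544/Em 590 nm | Schedule: 16-min room-temperature incubation before reading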
PMI act hi M6P = human PMI activators, high substrate, primary screen, biochemical, fluorescence intensity, near-saturating mannose 6-phosphate; Mannose-6-phosphate isomerase (Homo sapiens), P34949; coupled PMI enzyme assay, resazurin fluorescence, 20 min; hits give high values; 1 = untreated enzyme, 0 = substrate-free blank; activation factor at 20 µM; 190,000 compounds, 0.34% hits; AID 1216, 2008;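 active means activation factor of 2 or more at 20 µM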
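Test system: human phosphomannose isomerase with PGI, G6PDH, diaphorase coupling enzymes / Doses: 20 µM compound, 1% DMSO / Times: enzyme reaction with compound 20 min at room temperature / Measured by: Diaphorase-driven resazurin-to-resorufin fluorescence, excitation 544, emission 590 nm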
FLuc stim CS = FLuc activators, initial screening, artefact control for FLuc-dependent activation tests, biochemical, ATPlite luminescence. AID 1027, 2008. ATPlite luciferase biochemical, 10 min; 0 = ATP-free wells, 1 = DMSO control. activation factor at 10 µM. 200,000 tested, under 10 active;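 active means luciferase activation factor, scaled between plate controls, of at least 2 with compound at 10 µM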
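System: luciferase plus luciferin reagent, cell-free; medium: PBS as buffer for the ATP substrate; dosing: test compounds dosed from 2 mM stocks in 100% DMSO; timing: 10 min post-reagent at room temperature; measured by: luminescence measurement of luciferase light output; evaluation: luciferase activation, seen as luminescence increase over controls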
FLuc inh counter = firefly luciferase enzyme inhibitors, primary screen, artefact control for luciferase-based inhibitor screens, biochemical, luminescence, ATPLite; 200,000 compounds, 1.5% hits; inhibition, % at 10 µM; Luciferin 4-monooxygenase (Photinus pyralis), P08659; AID 1006, 2008; 10 min;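 active means inhibition above about 50% when tested at 10 µM, limit read from the data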
Diaphorase act = compounds boosting diaphorase resazurin reduction – biochemical, uHTS, resorufin fluorescence, counter-screen for diaphorase-coupled primary assays, primary screen; Diaphorase/resazurin coupled assay, 16 min; hits give high values; 1 = vehicle wells, 0 = NADH-free wells; activation factor at 20 µM; 190,000 compounds, 0.005% hits; AID 1229, 2008;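 active means diaphorase activity raised at least twofold by the compound at 20 µM; inactive means activation factor below 2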
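Material: purified diaphorase enzyme from Clostridium kluyveri / Medium: HEPES pH 7.4 buffer with MgCl2 and Tween 20 / Schedule: enzyme reaction of 16 min at room temperature / Measured by: resorufin fluorescence, excitation 544 nm, emission 590 nm / Evaluation: rise in resorufin formation, marking diaphorase activation or chemical reduction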
PMI activator = activators of human PMI, primary screen, biochemical, fluorescence intensity, near-Km mannose 6-phosphate; Mannose-6-phosphate isomerase (Homo sapiens), P34949; purified human PMI, coupled resazurin fluorescence, 20 min; hits give high values; 1 = vehicle control, 0 substrate-free wells; activation factor at 20 µM; 190,000 compounds, 0.005% hits; AID 1214, 2008;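 active means activation factor of 2 or more at 20 µM, relative to plate controls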
Large screens that a line does not name were inactive.

NC(=O)c1ccsc1NC(=O)c1ccc(N2CCCC2=O)cc1	FLuc inh counter 93
CNc1nnc(-c2ccc(OC)cc2)s1	FLuc inh counter 63
O=C1C2C3C=CC(CC3)C2C(=O)N1/N=C/c1c[nH]c2ccccc12 (configuration not stated)	FLuc inh counter 52
COc1cc(C(=O)Nc2ccc3c(c2)OCCO3)ccc1OC(F)F	FLuc inh counter 59
O=c1oc(-c2cccs2)nc2sc3c(c12)CCCCC3	FLuc inh counter 67
CCOC(=O)N/N=C/c1c(C)nn(-c2cccc(C(F)(F)F)c2)c1Cl	none
COc1cc(C(=O)Nc2ccc3c(c2)OCCO3)ccc1OC(C)C	none
Cc1nn(-c2ccccc2Cl)c(Cl)c1/C=N/Nc1cccc(C(=O)O)c1	FLuc inh counter 90
COc1ccc(N(CCCN2C(=O)c3cccc4cccc(c34)C2=O)C(=O)c2cccnc2)cc1	Diaphorase inh 58
c1ccc(-c2ccccc2OCCCCN2CCCCCC2)cc1	none
Cc1noc(C)c1S(=O)(=O)NCc1ccc2c(c1)OCO2	none
COc1ccc(C)cc1NC(=O)N1CCCc2ccccc21	none
Cc1occc1C(=O)N/N=C/c1ccc(Br)s1	none
COc1ccc(C(=O)Nc2ccc3c(c2)OCCO3)cc1	FLuc inh counter 90
COc1ccc(OCc2nnc(SCC(=O)N(C)Cc3ccccc3)n2N)cc1	none
CC(=O)c1ccc2noc(-c3ccc(F)cc3)c2c1	PMI act hi M6P 2.1
COC(=O)c1ccccc1NS(=O)(=O)c1ccc(Cl)nc1	none
O=C(Cc1ccccc1)Nc1cc([N+](=O)[O-])ccc1N1CCOCC1	none
Cc1cccc(N=Cc2cc3c(cc2[N+](=O)[O-])OCO3)c1	Diaphorase inh 61
CCOC(=O)CNC(=O)CSc1nnc(NC(=O)c2ccccc2Cl)s1	FLuc inh counter 69
CC[C@@H](C)[C@@H](C(=O)N1CCN(C(=O)OC(C)(C)C)CC1)n1cc(CCCCNC(=O)OC(C)(C)C)nn1	none
O=C(NCCNC1CCC(c2ccccc2)CC1)c1ccc(F)cc1 (configuration not stated)	none
COc1ccc2[nH]c(=O)c(C(c3nnnn3CC3CCCO3)N3CCc4ccccc4C3)cc2c1 (configuration not stated)	Diaphorase inh 52
CCN1C=CC(=C2C(=O)c3ccccc3C2=O)C=C1	FLuc inh counter 98
CCN(CC)c1ccc(C=Nc2ccc(C)cc2C)c(O)c1	none
O=C(NC(=S)N(Cc1ccccc1)c1ccccn1)C1CC1	none
Cc1ccsc1/C=C1\CCc2ccccc2C1=O	FLuc inh counter 92
CN(C)S(=O)(=O)c1cccc(C(=O)OCC(=O)NC2CCCc3ccccc32)c1 (configuration not stated)	FLuc inh counter 57
CCOC(=O)c1c(C)nc2c(C)cccn12	none
Cc1cn(S(=O)(=O)c2ccccc2[N+](=O)[O-])cn1	none
CCNC(=O)C(=O)N/N=C/c1cc([N+](=O)[O-])ccc1O	Diaphorase inh 53
Cn1nnnc1SCCNCc1ccccc1OCc1ccc(F)cc1	none
COc1cc(-c2nc(=S)[nH][nH]2)cc(OC)c1OC	none
C=CCOC(=O)c1sc(NC(=O)c2ccco2)nc1C	FLuc inh counter 58
COc1cc(C=Nc2cccc(C)c2)c(O)c([N+](=O)[O-])c1	none
NNc1ccccc1C(F)(F)F	PMI act hi M6P 3.1, PMI activator 2
Cc1ccccc1N1Cc2ccccc2C1	PMI act hi M6P 2.2
CC(=O)Nc1ccc(S(=O)(=O)Nc2nc3ccccc3nc2Nc2ccc(S(N)(=O)=O)cc2)cc1	none

High-throughput results as filed in PubChem BioAssay.
